Results taken from publication PMC11865470 (Communications Biology, 2025).

How the values were obtained:
Assay type in all cases: cell-based
[1] = target: T1, Kir4.1 (Homo sapiens, UniProt P78508); test: whole-cell patch-clamp, off-target channel, 10 μM compound; settings: vs 0.1% DMSO
T1 sequence (P78508 1-379): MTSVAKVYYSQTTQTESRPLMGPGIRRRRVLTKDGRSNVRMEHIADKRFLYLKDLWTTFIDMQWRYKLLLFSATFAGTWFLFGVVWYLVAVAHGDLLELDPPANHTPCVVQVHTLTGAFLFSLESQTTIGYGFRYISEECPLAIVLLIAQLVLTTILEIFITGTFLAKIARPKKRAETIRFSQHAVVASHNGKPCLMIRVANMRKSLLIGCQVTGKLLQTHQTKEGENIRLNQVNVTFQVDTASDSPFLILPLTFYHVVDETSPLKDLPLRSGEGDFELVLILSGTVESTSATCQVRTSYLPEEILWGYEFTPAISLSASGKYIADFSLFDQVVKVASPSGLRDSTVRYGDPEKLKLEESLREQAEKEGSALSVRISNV
In short: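 Kir channels in transfected HEK293T cells, whole-cell. Pipette (mM): 135 KCl, 2 MgCl2, 10 HEPES, 1 EGTA, 4 Na2-ATP, pH 7.3. Bath (mM): 135 NaCl, 5 KCl, 1.5 CaCl2, 1 MgCl2, 10 HEPES, 10 glucose, pH 7.4. 0.1% DMSO bath applied before 10 μM test compound. Inhibition ratios compared by unpaired t-test, n = 5.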

[2] = target: T2, KV4.3 (Rattus norvegicus, UniProt Q62897); test: whole-cell patch-clamp, off-target channel, 10 μM compound
T2 sequence (Q62897 1-611 isoform Q62897-3): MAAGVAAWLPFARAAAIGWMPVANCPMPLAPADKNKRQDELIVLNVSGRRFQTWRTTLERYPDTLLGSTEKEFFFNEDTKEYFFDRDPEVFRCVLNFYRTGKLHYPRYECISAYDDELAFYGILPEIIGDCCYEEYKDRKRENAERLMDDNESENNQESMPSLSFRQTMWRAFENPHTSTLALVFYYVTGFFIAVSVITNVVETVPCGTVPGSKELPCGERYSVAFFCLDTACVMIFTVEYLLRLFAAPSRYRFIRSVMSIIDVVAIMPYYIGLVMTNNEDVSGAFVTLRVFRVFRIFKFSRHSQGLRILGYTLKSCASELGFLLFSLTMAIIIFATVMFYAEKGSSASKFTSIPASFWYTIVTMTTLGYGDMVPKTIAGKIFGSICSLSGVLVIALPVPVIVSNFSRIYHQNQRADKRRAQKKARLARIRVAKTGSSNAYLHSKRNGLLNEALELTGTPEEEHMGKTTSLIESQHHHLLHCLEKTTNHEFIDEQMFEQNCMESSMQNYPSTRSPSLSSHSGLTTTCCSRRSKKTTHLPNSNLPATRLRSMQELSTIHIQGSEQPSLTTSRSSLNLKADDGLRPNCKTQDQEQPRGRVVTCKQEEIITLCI
In short: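 KV channels in transiently transfected HEK293T cells, whole-cell. Pipette (mM): 140 KCl, 2.5 MgCl2, 11 EGTA, 10 HEPES, pH 7.4. Bath (mM): 145 NaCl, 2.8 KCl, 2 CaCl2, 1 MgCl2, 10 glucose, 10 HEPES, pH 7.4. 0.1% DMSO bath applied, then 10 μM test compound. DMSO vs compound inhibition ratio compared by unpaired t-test, n = 5.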

[3] = target: Kir2.1 (Homo sapiens, UniProt P63252); test: whole-cell patch-clamp, off-target channel, 10 μM compound; settings: vs 0.1% DMSO
Kir2.1, sequence (P63252 whole entry): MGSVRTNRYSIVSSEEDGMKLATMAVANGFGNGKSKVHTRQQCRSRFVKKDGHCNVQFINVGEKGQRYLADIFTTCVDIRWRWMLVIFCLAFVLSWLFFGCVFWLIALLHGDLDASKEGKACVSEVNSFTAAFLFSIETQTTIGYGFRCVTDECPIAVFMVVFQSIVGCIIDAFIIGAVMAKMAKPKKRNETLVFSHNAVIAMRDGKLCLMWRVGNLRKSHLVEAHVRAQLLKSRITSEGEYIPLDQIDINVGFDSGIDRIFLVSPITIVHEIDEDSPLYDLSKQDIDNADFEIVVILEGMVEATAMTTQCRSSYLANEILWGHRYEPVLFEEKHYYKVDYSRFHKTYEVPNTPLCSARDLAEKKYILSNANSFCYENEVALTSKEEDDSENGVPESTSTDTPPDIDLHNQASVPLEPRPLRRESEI

[4] = target: hERG (Homo sapiens, UniProt Q12809); test: whole-cell patch-clamp, off-target channel, 10 μM compound
In short: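 hERG, transiently transfected HEK293T cells, whole-cell recording 16–24 h after seeding. Bath containing 0.1% DMSO applied first, then 10 μM test compound. Inhibition ratio from DMSO compared with that from compound by unpaired t-test, n = 5.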

[5] = target: NaV1.7 (Homo sapiens, UniProt Q15858); test: whole-cell patch-clamp, off-target channel, 10 μM compound
NaV1.7, sequence (Q15858 whole entry): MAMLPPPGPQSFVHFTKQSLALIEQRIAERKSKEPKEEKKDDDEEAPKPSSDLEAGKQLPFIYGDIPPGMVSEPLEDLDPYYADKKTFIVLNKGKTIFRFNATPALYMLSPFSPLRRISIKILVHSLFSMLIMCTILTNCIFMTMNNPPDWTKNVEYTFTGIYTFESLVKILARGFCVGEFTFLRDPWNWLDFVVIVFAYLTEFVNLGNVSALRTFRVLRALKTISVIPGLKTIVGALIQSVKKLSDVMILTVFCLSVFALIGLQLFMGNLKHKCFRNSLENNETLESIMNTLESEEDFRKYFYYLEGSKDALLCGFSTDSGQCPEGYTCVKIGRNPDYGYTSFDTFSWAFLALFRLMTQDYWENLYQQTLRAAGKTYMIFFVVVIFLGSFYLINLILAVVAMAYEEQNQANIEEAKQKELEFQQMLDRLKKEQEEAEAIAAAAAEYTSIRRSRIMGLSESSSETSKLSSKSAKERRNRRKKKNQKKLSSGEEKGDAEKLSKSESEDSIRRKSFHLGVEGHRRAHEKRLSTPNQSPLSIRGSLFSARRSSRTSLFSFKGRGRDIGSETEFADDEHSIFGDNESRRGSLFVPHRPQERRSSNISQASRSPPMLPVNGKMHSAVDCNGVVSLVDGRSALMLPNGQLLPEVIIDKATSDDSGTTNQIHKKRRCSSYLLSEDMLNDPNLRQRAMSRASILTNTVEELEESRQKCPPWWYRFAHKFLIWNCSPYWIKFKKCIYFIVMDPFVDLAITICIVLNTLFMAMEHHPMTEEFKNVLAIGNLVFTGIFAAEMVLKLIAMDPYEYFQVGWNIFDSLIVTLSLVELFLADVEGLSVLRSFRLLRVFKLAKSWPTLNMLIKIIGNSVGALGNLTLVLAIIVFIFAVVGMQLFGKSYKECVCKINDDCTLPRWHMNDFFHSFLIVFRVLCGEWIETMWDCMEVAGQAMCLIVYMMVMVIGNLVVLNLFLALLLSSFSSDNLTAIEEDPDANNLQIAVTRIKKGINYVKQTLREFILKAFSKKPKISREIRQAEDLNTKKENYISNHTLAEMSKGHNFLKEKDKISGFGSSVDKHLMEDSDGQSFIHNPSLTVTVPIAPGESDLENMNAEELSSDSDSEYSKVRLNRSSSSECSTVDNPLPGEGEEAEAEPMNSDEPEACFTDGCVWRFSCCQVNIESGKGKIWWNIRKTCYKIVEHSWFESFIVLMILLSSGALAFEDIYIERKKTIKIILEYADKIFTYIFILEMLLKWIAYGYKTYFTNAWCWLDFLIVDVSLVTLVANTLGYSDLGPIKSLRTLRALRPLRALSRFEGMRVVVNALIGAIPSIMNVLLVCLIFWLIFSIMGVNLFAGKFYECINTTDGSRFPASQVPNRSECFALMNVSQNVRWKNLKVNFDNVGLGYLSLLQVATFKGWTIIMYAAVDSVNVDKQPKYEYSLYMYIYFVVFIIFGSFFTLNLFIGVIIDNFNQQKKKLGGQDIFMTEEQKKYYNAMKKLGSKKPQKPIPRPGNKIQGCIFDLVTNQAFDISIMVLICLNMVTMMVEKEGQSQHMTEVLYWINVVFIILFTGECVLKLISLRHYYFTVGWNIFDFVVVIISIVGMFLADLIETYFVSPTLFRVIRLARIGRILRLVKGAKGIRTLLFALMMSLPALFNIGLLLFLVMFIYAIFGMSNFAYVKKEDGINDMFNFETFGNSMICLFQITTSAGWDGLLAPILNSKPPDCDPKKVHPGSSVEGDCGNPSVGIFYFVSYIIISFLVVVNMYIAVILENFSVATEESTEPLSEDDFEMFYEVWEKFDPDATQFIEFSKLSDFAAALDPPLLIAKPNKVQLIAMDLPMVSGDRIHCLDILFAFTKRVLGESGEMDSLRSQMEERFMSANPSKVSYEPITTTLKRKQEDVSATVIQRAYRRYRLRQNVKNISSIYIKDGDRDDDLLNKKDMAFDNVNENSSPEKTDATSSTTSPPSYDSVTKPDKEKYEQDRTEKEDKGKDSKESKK
In short: (§1)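 NaV channels, transiently transfected HEK293T cells, whole-cell, 16–24 h after seeding. Pipette (mM): 140 CsF, 1 EGTA, 10 NaCl, 10 HEPES, pH 7.4. Bath (mM): 140 NaCl, 5 KCl, 2 CaCl2, 1 MgCl2, 10 glucose, 10 HEPES, pH 7.4. Bath with 0.1% DMSO applied before 10 μM test compound. Inhibition ratios compared by unpaired t-test, n = 5.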

[6] = target: NaV1.5 (Homo sapiens, UniProt Q14524); test: as above
NaV1.5, sequence (Q14524 whole entry): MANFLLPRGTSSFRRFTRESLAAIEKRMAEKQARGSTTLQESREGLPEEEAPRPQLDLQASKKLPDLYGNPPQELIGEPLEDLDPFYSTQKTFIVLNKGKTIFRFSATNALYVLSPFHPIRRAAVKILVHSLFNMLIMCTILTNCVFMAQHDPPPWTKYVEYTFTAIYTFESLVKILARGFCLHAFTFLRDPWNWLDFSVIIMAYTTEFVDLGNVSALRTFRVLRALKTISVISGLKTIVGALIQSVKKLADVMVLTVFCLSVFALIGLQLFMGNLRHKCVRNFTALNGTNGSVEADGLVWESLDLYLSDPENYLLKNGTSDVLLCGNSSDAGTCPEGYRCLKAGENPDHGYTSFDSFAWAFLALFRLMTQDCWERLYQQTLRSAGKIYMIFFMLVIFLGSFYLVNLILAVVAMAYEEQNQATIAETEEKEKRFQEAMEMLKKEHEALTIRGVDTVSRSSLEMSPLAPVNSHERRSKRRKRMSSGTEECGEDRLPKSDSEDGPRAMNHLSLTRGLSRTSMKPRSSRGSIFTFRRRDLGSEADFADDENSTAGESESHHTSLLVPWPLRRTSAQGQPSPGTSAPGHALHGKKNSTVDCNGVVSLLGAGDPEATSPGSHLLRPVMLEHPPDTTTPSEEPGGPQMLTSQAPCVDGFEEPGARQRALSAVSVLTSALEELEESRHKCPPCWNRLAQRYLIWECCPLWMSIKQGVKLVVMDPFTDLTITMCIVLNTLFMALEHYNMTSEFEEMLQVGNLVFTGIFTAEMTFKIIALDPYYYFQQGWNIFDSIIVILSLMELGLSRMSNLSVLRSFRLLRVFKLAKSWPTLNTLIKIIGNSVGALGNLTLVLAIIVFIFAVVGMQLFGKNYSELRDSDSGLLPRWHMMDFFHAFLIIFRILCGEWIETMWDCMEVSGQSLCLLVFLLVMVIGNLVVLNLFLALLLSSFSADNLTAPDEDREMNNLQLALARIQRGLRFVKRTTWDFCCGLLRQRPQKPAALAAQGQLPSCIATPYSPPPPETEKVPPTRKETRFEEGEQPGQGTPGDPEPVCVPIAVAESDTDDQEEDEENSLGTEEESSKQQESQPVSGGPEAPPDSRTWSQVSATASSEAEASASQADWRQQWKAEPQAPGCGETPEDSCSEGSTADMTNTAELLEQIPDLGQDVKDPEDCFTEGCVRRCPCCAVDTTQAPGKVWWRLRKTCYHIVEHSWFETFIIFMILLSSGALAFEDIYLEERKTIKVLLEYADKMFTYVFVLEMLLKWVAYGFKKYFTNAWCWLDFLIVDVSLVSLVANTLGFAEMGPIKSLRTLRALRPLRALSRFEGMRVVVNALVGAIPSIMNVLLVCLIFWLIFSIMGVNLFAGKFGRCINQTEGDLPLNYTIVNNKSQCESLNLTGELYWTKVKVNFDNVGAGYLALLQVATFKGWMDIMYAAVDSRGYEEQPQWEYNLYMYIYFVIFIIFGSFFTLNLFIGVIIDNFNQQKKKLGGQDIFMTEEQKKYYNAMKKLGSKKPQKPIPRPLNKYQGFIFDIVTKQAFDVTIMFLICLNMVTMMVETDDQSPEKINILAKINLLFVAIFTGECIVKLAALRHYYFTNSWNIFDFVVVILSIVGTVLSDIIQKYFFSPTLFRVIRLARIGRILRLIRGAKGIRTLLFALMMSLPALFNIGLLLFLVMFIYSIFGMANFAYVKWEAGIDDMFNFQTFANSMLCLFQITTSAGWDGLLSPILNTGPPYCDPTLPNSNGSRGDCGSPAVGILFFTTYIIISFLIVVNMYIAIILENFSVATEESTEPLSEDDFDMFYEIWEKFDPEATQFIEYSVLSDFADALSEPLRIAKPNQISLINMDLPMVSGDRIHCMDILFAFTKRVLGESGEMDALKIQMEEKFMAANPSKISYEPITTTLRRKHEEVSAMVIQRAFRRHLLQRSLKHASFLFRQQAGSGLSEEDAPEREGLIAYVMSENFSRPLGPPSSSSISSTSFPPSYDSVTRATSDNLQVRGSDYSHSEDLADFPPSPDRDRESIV
In short: as §1

[7] = target: ASIC1a (Rattus norvegicus, UniProt P55926); test: whole-cell patch-clamp, off-target channel, 10 μM compound; settings: vs 0.1% DMSO
ASIC1a, sequence (P55926 whole entry): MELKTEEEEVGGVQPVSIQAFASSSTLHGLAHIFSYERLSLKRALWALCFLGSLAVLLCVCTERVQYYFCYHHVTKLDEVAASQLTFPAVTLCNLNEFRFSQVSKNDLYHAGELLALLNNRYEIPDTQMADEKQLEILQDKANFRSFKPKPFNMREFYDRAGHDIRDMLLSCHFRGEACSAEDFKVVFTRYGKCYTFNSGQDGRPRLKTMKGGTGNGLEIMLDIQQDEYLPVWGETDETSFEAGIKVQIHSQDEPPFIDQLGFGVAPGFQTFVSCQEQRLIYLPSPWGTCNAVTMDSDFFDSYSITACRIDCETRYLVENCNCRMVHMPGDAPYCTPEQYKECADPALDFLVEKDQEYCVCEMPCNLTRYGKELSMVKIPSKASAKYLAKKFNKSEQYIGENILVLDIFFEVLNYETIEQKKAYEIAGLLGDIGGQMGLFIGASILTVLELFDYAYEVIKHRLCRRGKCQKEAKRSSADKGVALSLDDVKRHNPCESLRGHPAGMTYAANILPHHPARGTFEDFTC
In short: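 ASIC channels in transfected HEK293T cells, whole-cell. Pipette (mM): 140 CsF, 11 EGTA, 1 CaCl2, 2 TEA-Cl, 4 MgCl2, 10 HEPES, pH 7.3. NaCl-based bath with 20 mM HEPES (pH 7.4) or 20 mM MES (pH 5.5). 0.1% DMSO bath applied before 10 μM test compound. Inhibition ratios compared by unpaired t-test, n = 5.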

[8] = target: CaV3.1 (Homo sapiens, UniProt O43497); test: whole-cell patch-clamp, off-target channel, 10 μM compound
In short: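 CaV channels in transfected HEK293T cells, whole-cell. Pipette (mM): 120 CsMeSO3, 2 Mg-ATP, 11 EGTA, 10 HEPES, pH 7.4. Bath (mM): 138 NaCl, 5.6 KCl, 2.6 CaCl2, 20 TEA-Cl, 5 glucose, 5 HEPES, pH 7.4. 0.1% DMSO bath applied before 10 μM test compound. Inhibition ratios compared by unpaired t-test, n = 5.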

[9] = target: mOtop1 D245A (Mus musculus, UniProt Q80VM9, D245A); test: patch-clamp, mOtop1 mutant; settings: 10 μM; pH 5.5
In short: (§2)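 Alanine-substituted mOtop1 mutants were co-transfected (2.5 μg channel plus 0.5 μg EGFP plasmid, Lipofectamine 2000) into PAC-knockout HEK293T cells. Whole-cell recording 16–24 h after seeding on PLL coverslips. Pipette (mM): 120 Cs-aspartate, 15 CsCl, 2 Mg-ATP, 5 EGTA, 2.4 CaCl2, 10 HEPES, pH 7.3. Bath (mM): 160 NMDG-Cl, 2 CaCl2, 10 MES, pH 5.5, with 10 μM test compound. Response compared with wild-type mOtop1.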

[10] = target: mOtop1 R554N (Mus musculus, UniProt Q80VM9, R554N); test: patch-clamp, mOtop1 mutant; settings: Fig 5G, H
[11] = target: mOtop1 T233A (Mus musculus, UniProt Q80VM9, T233A); test: patch-clamp, mOtop1 mutant; settings: 10 μM; pH 5.5
In short: as §2

sensitivity of channel to compound [1]	sensitivity of channel to compound ([2]; vs 0.1% DMSO)	sensitivity of channel to compound [3]	inhibition ratio [5] [%]	sensitivity of channel to compound [7]	inhibition ratio [2] [%]	sensitivity of channel to compound ([8]; vs 0.1% DMSO)	response of mutant to MFaN compared to wild-type mOtop1 [9]	sensitivity of channel to compound ([5]; vs 0.1% DMSO)	effect of mutation on MFaN's potentiation effect vs WT mOtop1 [10]	response of mutant to MFaN compared to wild-type mOtop1 [11]	inhibition ratio [8] [%]	SMILES	inhibition ratio [4] [%]	inhibition ratio [6] [%]
completely resistant	completely resistant											Cc1cc(NC(=O)c2ccc(Br)o2)ccc1NC(=O)c1ccco1 [B2FAMP, 5-Bromo-N-[4-(2-furoylamino)-3-methylphenyl]-2-furamide]		
completely resistant		completely resistant	11.3	completely resistant	12.9	completely resistant						CC(C)c1noc2ncc(C(=O)c3ccccc3O)cc12 [HIMOP, (2-hydroxyphenyl)-(3-propan-2-yl-5-isoxazolo[5,4-b]pyridinyl)methanone]	8.5	8.9
completely resistant		completely resistant		completely resistant	7.0		significantly enhanced	completely resistant	eliminated	markedly reduced	11.7	Cc1ccc(C(=O)Nc2ccc3ccccc3c2)o1 [MFaN, 5-methyl-N-2-naphthyl-2-furamide]	13.7	14.8
